Source: PubChem (several laboratories)
Pemphigus Ab inh: inhibitors of pemphigus antibody binding to human desmoglein-3; P32926; DSG3-coupled beads, scFv-anti-DSG3-GFP binding, flow cytometry; active compounds read low; binding (percent of control), % at 10 µM; hit rate 0.48% among 310,000; AID 588358;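 active means binding more than 3 SD below its plate's average and above zero; inconclusive means below that plate limit but binding exactly zero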;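 further: hits lower antibody fragment binding to DSG3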
Arrestin-AP2 inh: human beta-arrestin and AP2 interaction inhibition. FITC-arrestin peptide / GST-AP2 beads, flow cytometry; AP2 beta2 appendage carries R879A mutation. AID 504490. inhibition, % at 10 µM. hit rate 0.31% among 340,000;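 active means inhibition above a set limit, near 3 SD of compounds lacking own fluorescence, cut at about 54% in these data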;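 further: plate controls were DMSO wells for no effect and 5 µM unlabelled arrestin peptide for full effect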
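Assay system: GST-AP2 R879A bound to glutathione beads, E. coli-expressed; Medium: PBS with 0.05% Tween 20 and 0.1% BSA; Also added: fluorescein-tagged arrestin peptide at 50 nM final; Timing: 12 min plus 1 h, RT; Measured by: flow cytometry, FL1 (488/535 nm); Evaluation: percent drop in bead-associated FITC signal.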
Neddyl block: blocks human cullin neddylation; inhibition, % at 25 µM; P61081+Q13564; AID 651699; TR-FRET cullin neddylation, biochemical; hit rate 0.58% among 360,000; in the data active means inhibition above about 36%
Efflux pump inh: inhibitors of Candida antifungal efflux pumps expressed in yeast; inhibition, % at 10 µM; AID 485275; hit rate 0.44% among 330,000; S. cerevisiae Candida pump triplex, Nile Red efflux;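 active means plate passing quality check with inhibition over a set limit, or well fluorescence over plate mean plus 4 SD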;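 further: Nile Red retained in pooled yeast measured as flow cytometry median fluorescence; 0% = buffer negative control and 100% = Enniatin B positive control; higher means more Nile Red kept so more efflux inhibition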
Arr AP2 CP1: human beta-arrestin and AP2 interaction inhibition, cherry pick | hit rate 2% among 1,300 | GST-AP2 beads, FITC arrestin peptide binding, flow cytometry; GST-fused beta2-adaptin appendage, R879A mutant | inhibition, % at 10 µM | shares compounds with Arrestin-AP2 inh;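 active means inhibition above a set limit, roughly 3 SD of non-fluorescent compound noise, cut at about 38% in these data; inactive means inhibition at or below that limit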;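 further: loss of bead fluorescence from 50 nM FITC arrestin peptide bound to appendage; 0% = negative control wells and 100% = excess unlabelled arrestin peptide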
Target sequence (P63010 whole entry, looked up, the tested form may be a part, one chain of several): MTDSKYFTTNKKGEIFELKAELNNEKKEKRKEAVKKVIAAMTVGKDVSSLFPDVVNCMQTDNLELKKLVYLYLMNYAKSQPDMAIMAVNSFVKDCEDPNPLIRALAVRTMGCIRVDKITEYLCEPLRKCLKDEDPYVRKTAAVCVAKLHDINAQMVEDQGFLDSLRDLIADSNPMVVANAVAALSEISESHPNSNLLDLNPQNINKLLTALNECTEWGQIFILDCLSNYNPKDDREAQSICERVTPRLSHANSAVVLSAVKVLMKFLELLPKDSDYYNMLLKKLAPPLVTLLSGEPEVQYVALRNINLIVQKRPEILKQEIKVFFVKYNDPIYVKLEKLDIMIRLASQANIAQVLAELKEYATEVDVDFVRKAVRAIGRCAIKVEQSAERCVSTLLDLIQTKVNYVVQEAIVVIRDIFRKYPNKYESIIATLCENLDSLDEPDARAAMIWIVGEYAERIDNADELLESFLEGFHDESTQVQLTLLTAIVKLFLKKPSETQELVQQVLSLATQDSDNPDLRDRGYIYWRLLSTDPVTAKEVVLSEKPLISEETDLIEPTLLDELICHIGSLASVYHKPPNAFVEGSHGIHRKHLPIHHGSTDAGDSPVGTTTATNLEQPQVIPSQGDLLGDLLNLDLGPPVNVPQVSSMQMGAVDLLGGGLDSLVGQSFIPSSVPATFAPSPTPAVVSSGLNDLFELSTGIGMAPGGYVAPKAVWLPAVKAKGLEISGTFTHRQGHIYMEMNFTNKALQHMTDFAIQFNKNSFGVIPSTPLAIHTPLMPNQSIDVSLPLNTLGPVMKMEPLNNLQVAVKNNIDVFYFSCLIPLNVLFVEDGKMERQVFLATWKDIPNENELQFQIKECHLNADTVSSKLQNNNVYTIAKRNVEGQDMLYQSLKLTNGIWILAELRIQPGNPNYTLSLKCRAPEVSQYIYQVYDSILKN
GST-FITC bead: disrupts GST binding to glutathione beads, arrestin-AP2 artifact; shares compounds with Arrestin-AP2 inh; GST-fluorescein binding to GSH beads, fluorescence, counter-screen; inhibition, % at 10 µM; hit rate 2% among 1,300; AID 588338;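 active means inhibition above 50%, about 3 SD of the inhibition seen with non-fluorescent compounds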;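 further: fluorescein maleimide labelled GST captured on 4 micron glutathione beads; higher means more loss of bead fluorescence from quenching or blocked binding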
* hit, by the source's call; ? = inconclusive; nt = no result shown. Only some compounds are listed: those with a hit (about 1.7% of all), similar ones and a draw of the others.

SMILES	Pemphigus Ab inh	Arrestin-AP2 inh	Neddyl block	Efflux pump inh	Arr AP2 CP1	GST-FITC bead
CNc1cccc2c1C(=O)c1ccccc1C2=O	88	67*	-34	0	3	3
CC(Sc1nc2ncc(Cl)cc2[nH]1)C(=O)Nc1ccc(C(N)=O)cc1 (centres undefined)	106	1	7	0	nt	nt
CC(Oc1cc2oc(=O)c3c(c2cc1Cl)CCCC3)C(=O)NCc1cccnc1 (centres undefined)	99	12	21	0	nt	nt
Cc1ccc(/C=c2\sc3nc(-c4ccco4)nn3c2=O)o1	101	14	-17	0	nt	nt
Cc1cc2nc(/C(C#N)=C\c3ccc(-c4ccccc4C(=O)O)o3)[nH]c2cc1C	111	54*	-100	0	6	15
CCNC(=S)/N=C(\N)Nc1nc(C)c2cc(C)ccc2n1	119	64*	-19	0	-7	1
COC(=O)Cc1cc(=O)n2[nH]c(C)cc2n1	100	1	24	0	nt	nt
O=C(Cn1nc(-c2cccs2)ccc1=O)Nc1ccc(Br)cc1	113	-8	-1	0	nt	nt
COc1cccc(NC(=O)CN(C)C(=O)c2cc(-c3ccco3)nc3ccccc23)c1	103	-3	nt	0	nt	nt
COc1ccc(NS(=O)(=O)c2cccc(C(=O)NCC3(N(C)C)CCCCC3)c2)cc1	103	55*	-4	0	-4	-9
N#CCSc1ccccc1NC(=O)COC(=O)CCNC(=O)c1ccc([N+](=O)[O-])cc1	116	6	-19	nt	nt	nt
COc1ccc(C2c3ccc4ccccc4c3Oc3ncn(CCN4CCOCC4)c(=N)c32)cc1OC (centres undefined)	nt	-9	-6	0	nt	nt
O=C(CSc1nnc(-c2ccccc2)n1C1CCCCC1)N1CCCC1	97	-8	0	0	nt	nt
Cn1c(N)c(C(=O)COC(=O)c2cccs2)c(=O)n(C)c1=O	98	17	-3	0	1	2
O=C(Nc1cc(Cl)ccc1Oc1ccccc1)c1ccc(F)cc1	99	61*	10	0	-8	-10
CCOc1cc(NC(=S)NCC2CCCO2)c(OCC)cc1NC(=O)c1ccccc1F (centres undefined)	119	-4	30	0	nt	nt
COc1ccc(N2C(=O)CSC2c2ccc3c(c2)OCO3)cc1 (centres undefined)	105	61*	2	0	4	-8
COc1cc(Cl)c(C)cc1NC(=O)c1ccc(S(C)(=O)=O)cc1	101	55*	5	0	-5	-10
COc1ccc(-c2noc(N3CCC(C(=O)NCCCN4CCCC(C)C4)CC3)n2)cc1 (centres undefined)	110	1	6	0	nt	nt
C=CCn1c(Cc2cccs2)nnc1SCC(=O)NCc1ccco1	108	9	-2	0	nt	nt
CN1C(=O)c2ccccc2C(C(=O)O)C1c1cccc(Cl)c1 (centres undefined)	101	-8	-6	1	nt	nt
Cc1cccn2cc(-c3ccc(NC(=O)Cc4ccccc4)cc3)nc12	101	96*	8	0	-1	-1
Cc1ccccc1CN1CCC(N2CCC(C(=O)NCC3CCCO3)CC2)CC1 (centres undefined)	122	65*	14	0	-2	-5
CCOc1ccccc1N(C(=O)c1snc(C(N)=O)c1N)C(C(=O)NCc1ccccc1)c1ccc(O)cc1 (centres undefined)	112	-2	42*	nt	nt	nt
C/C(=N\NC(=O)c1ccc(CSc2nncn2C)cc1)c1ccc2ccccc2c1	109	55*	14	0	4	-3
SMILES	Pemphigus Ab inh	Arrestin-AP2 inh	Neddyl block	Efflux pump inh	Arr AP2 CP1	GST-FITC bead
Cc1c(C(=O)NC(C)C)oc2c1-c1[nH]ncc1CC2	98	104*	22	0	12	7
O=C(CS(=O)(=O)c1cn(CC(=O)N2CCCC2)c2ccccc12)Nc1ccccc1F	112	-9	8	0	nt	nt
CCNS(=O)(=O)c1ccc(NC(=O)Cn2nc(C(F)(F)F)cc2C)cc1	97	62*	7	0	7	5
Cc1ccccc1-n1c(SC(C)C(=O)N2CCN(C)CC2)nc2ccccc2c1=O (centres undefined)	108	-8	-3	0	nt	nt
COc1ccc(-c2cc(C(F)F)n3ncc(C(=O)N4CCCc5ccccc54)c3n2)cc1	95	106*	5	0	8	66*
CCNC(=O)CN1c2cccc3cccc(c23)S1(=O)=O	nt	-2	36	0	nt	nt
Cc1sc2nc(CN3CCOCC3)nc(N3CCOCC3)c2c1C	102	58*	1	0	19	-2
COc1cc(OC)cc(C(=O)Nc2ccccc2C(=O)NCc2cccnc2)c1	101	6	3	0	nt	nt
Cc1ccc2nc(/C(C#N)=C/c3ccc(-c4ccccc4C(=O)O)o3)[nH]c2c1	104	4	-79	0	nt	nt
CC(C)(C)c1ccc(C(=O)CC(Sc2ccc(Cl)cc2)C(=O)O)cc1 (centres undefined)	98	13	0	0	nt	nt
CCc1nnc(NC(=O)CSc2nnc(CNC(=O)c3cc(OC)c(OC)c(OC)c3)o2)s1	102	28	-4	0	nt	nt
COc1ccc(C(=O)NCCS(=O)(=O)N2CCc3ccccc3C2)cc1OC	111	-3	2	0	nt	nt
Cc1csc(=Nc2cccnc2)n1CC1CCCCC1	101	70*	1	0	-2	-8
CC(C)Cn1c(N)c(C(=O)COC(=O)c2ccc(F)cc2)c(=O)n(C)c1=O	98	13	2	0	3	-7
CCOc1ccccc1NC(=S)NNS(=O)(=O)c1c(C)cc(C)cc1C	120	-13	-4	0	nt	nt
CCOc1ccc(NC(=O)Nc2cnccn2)cc1	89	5	5	0	-2	-7
O=C(O)c1ccc(-c2noc(-c3cccc(Cl)c3)n2)cc1	101	-1	-21	-1	nt	nt
O=C(CNC(=O)c1ccc(Br)cc1)Nc1ccc2c(c1)CCC2	106	54*	-14	0	12	3
O=C(NNC(=O)c1ccc(Cl)nc1)c1ccncc1	96	57*	-4	0	-4	-5
CCN(CC(=O)Nc1ccc(NC(C)=O)cc1)C(=O)CCCc1c[nH]c2ccccc12	nt	62*	-2	0	-4	-5
COc1ccccc1C1CC(c2ccccc2)=NN1S(=O)(=O)c1ccccc1 (centres undefined)	97	-22	6	0	nt	nt
NS(=O)(=O)c1ccc(NC(=O)/C=C/c2cn(-c3ccccc3)nc2-c2cccc(Cl)c2)cc1	119	58*	30	0	1	-7
CC(C)[C@H](NC(=O)OC(C)(C)C)c1cc(C(=O)NCCc2c[nH]c3ccccc23)c(N)s1	nt	nt	-10	nt	nt	nt
CCCCn1c(SCC(=O)N(CC)C2CCS(=O)(=O)C2)nc2cc(S(N)(=O)=O)ccc21 (centres undefined)	16*	10	1	0	nt	nt
O=C(COC(=O)c1ccccc1Cl)NCc1cccs1	108	nt	4	nt	nt	nt
CCCCNS(=O)(=O)c1ccc(NC(=O)Cc2ccccc2[N+](=O)[O-])cc1	100	56*	-12	0	1	1
CCCC(=O)Nc1c(-c2cccc(OC)c2)c(=O)c2ccccc2n1C	?	46	18	0	nt	nt
CCN(C[C@H]1N[C@@](CC)(C(=O)OC)[C@H]2C(=O)N(Cc3ccccc3)C(=O)[C@@H]12)C(C)=O	95	38	1	1	nt	nt
FC(F)c1nc2nc(Cl)c(Cl)nc2[nH]1	104	nt	-4	nt	nt	nt
CCOC(=O)C1=C(COC(=O)Cc2c(F)cccc2Cl)NC(=O)NC1C (centres undefined)	nt	4	-26	0	10	-10
